Values joined by “and” are separate entries in the source; they are usually repeats but may differ in a detail not shown here. Equal values may be shown once.
System: HEK-293T
Assay: Multiplex assay against HEK293T;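 for Population Tubulin-Different-Phenotype (%): share of the cells with healthy nuclei that show this phenotype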
Assay type: toxicity, cell-based
Conditions: human, 1 µM, compound concentration 1 uM
How it was run: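 With compound added, live cells were imaged on a CQ1 microscope at 37°C and 5% CO2; staining with Hoechst33342, BioTracker Green Microtubule Cytoskeleton Dye, MitoTracker Red and Annexin V Alexa Fluor 680 had been done at seeding. The CellPathfinder machine-learning gating scheme split cells into Hoechst high-intensity objects or normal cells, normal cells into healthy, pyknosed or fragmented nuclei, and pyknosed cells into mitotic or apoptotic. The tubulin, mitochondrial-mass and membrane-permeability phenotypes are per cents of healthy-nucleus cells.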

Q: What does the source list for `CN([C@@H](Cc1ccc(OS(=O)(=O)c2cccc3cnccc23)cc1)C(=O)N1CCN(c2ccccc2)CC1)S(=O)(=O)c1cccc2cnccc12`?
A: Population Apoptotic (%) (12 h, replicate 1): 32% and 22%; Population Fragmented Nuclei (%) (12 h, replicate 1): 26% and 15%; Population Healthy Nuclei (%) (12 h, replicate 1): 31% and 38%; Population Hoechst High Intensity Objects (%) (12 h, replicate 1): 18% and 15%; Population Membrane Permeable-Phenotype (%) (12 h, replicate 1): 34% and 31%; Population Mitochondria Different-Phenotype (%) (12 h, replicate 1): 22%; Population Mitotic Cells (%) (12 h, replicate 1): 67% and 77%; Population Normal (%) (12 h, replicate 1): 81% and 84%; Population Pyknosed Nuclei (%) (12 h, replicate 1): 42% and 46%; Population Tubulin-Different-Phenotype (%) (12 h, replicate 1): 77% and 86%; Total Cell Count (12 h, replicate 1): 417 and 601; Population Apoptotic (%) (12 h, replicate 2): 15% and 13%; Population Fragmented Nuclei (%) (12 h, replicate 2): 2% and 3%; Population Healthy Nuclei (%) (12 h, replicate 2): 73%; Population Hoechst High Intensity Objects (%) (12 h, replicate 2): 3% and 2%; Population Membrane Permeable-Phenotype (%) (12 h, replicate 2): 28% and 27%; Population Mitochondria Different-Phenotype (%) (12 h, replicate 2): 34% and 43%; Population Mitotic Cells (%) (12 h, replicate 2): 84% and 86%; Population Normal (%) (12 h, replicate 2): 96% and 97%; Population Pyknosed Nuclei (%) (12 h, replicate 2): 23% and 22%; Population Tubulin-Different-Phenotype (%) (12 h, replicate 2): 97%; Total Cell Count (12 h, replicate 2): 993 and 1067; Population Apoptotic (%) (24 h, replicate 1): 39% and 33%; Population Fragmented Nuclei (%) (24 h, replicate 1): 22% and 14%; Population Healthy Nuclei (%) (24 h, replicate 1): 46% and 51%; Population Hoechst High Intensity Objects (%) (24 h, replicate 1): 14% and 13%; Population Membrane Permeable-Phenotype (%) (24 h, replicate 1): 20%; Population Mitochondria Different-Phenotype (%) (24 h, replicate 1): 50% and 32%; Population Mitotic Cells (%) (24 h, replicate 1): 60% and 66%; Population Normal (%) (24 h, replicate 1): 85% and 86%; Population Pyknosed Nuclei (%) (24 h, replicate 1): 31% and 33%; Population Tubulin-Different-Phenotype (%) (24 h, replicate 1): 88% and 94%; Total Cell Count (24 h, replicate 1): 402 and 587; Population Apoptotic (%) (24 h, replicate 2): 11%; Population Fragmented Nuclei (%) (24 h, replicate 2): 9% and 3%; Population Healthy Nuclei (%) (24 h, replicate 2): 75% and 68%; Population Hoechst High Intensity Objects (%) (24 h, replicate 2): 2% and 5%; Population Membrane Permeable-Phenotype (%) (24 h, replicate 2): 25% and 18%; Population Mitochondria Different-Phenotype (%) (24 h, replicate 2): 40% and 37%; Population Mitotic Cells (%) (24 h, replicate 2): 88%; Population Normal (%) (24 h, replicate 2): 97% and 94%; Population Pyknosed Nuclei (%) (24 h, replicate 2): 15% and 28%; Population Tubulin-Different-Phenotype (%) (24 h, replicate 2): 98% and 96%; Total Cell Count (24 h, replicate 2): 1327 and 1023
